Each block holds one compound with its values, some of them ahead of it. Activity calls are given as the source filed them. No cut-off for these calls is given here.
How the values were obtained:
Mus musculus [1] = experiment: Antiinflammatory activity in DSS-induced C57BL/6 mouse acute colitis model assessed as lowering of disease activity index at 120 mg/kg administered by oral gavage from day 5 to day 12 measured on day 13 relative to DSS-treated control; assay type: functional, organism-based
Summary of the method: (§1)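 Colitis induced in C57BL/6 mice with 2.0% (w/v) DSS in drinking water for 5 days; controls got distilled water. Saline vehicle, Pd-Ib (30, 60 or 120 mg/kg/day) or SASP (300 mg/kg/day) given by gavage through day 12. Weight, stool consistency and bleeding monitored daily. DAI combines weight-loss, stool and bleeding scores. On day 13, colon measured from ileo-cecal junction to anal verge. n = 8, mean ± SD.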

Mus musculus [2] = experiment: Antiinflammatory activity in DSS-induced C57BL/6 mouse acute colitis model assessed as lowering of IL-17A level administered by oral gavage from day 5 to day 12 measured on day 13; assay type: functional, organism-based
Summary of the method: (§2)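 Colon tissue from DSS-colitis mice dosed by gavage (day 13 harvest) homogenized in lysis buffer and spun at 16000g, 4 °C, 15 min. Cytokines in supernatant measured by multiplex bead immunoassay and reported as pg/mL. Protein determined by Bradford with BSA standard. n = 8, mean ± SD.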

Mus musculus [3] = experiment: Antiinflammatory activity in DSS-induced C57BL/6 mouse acute colitis model assessed as attenuation of shortening of colon length at 60 to 120 mg/kg administered by oral gavage from day 5 to day 12 measured on day 13; assay type: functional, organism-based; summary of the method: as §1
Mus musculus [4] = experiment: Antiinflammatory activity in DSS-induced C57BL/6 mouse acute colitis model assessed as lowering of NO production at 30 to 120 mg/kg administered by oral gavage from day 5 to day 12 measured on day 13 by Griess assay; assay type: functional, organism-based
Summary of the method: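 On day 13 after DSS colitis and gavage dosing, frozen colon weighed and homogenized in 0.5% hexadecyltrimethylammonium bromide (100 mg tissue/mL). Spun at 16000g, 4 °C, 15 min. Supernatant nitrite measured with Griess reagent. n = 8, mean ± SD.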

Mus musculus [5] = experiment: Antiinflammatory activity in DSS-induced C57BL/6 mouse acute colitis model assessed as lowering of IFN-gamma level administered by oral gavage from day 5 to day 12 measured on day 13; assay type: functional, organism-based; summary of the method: as §2
Mus musculus [6] = experiment: Antiinflammatory activity in DSS-induced C57BL/6 mouse acute colitis model assessed as increase of IL-10 level at 30 to 120 mg/kg administered by oral gavage from day 5 to day 12 measured on day 13 relative to DSS-treated control; assay type: functional, organism-based
Mus musculus [7] = experiment: Downregulation of elevated p-STAT3 level in colon homogenate of DSS-induced C57BL/6 mouse acute colitis model administered by oral gavage from day 5 to day 12 measured on day 13 by Western blot analysis; assay type: functional, organism-based
Summary of the method: (§3)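 Colonic tissue extracts from DSS-colitis mice gavaged through day 12 and sacrificed day 13. Lysed in RIPA buffer (pH 7.4) with phosphatase/protease inhibitors, run on 10% SDS-PAGE and immunoblotted for STAT3, p-STAT3, p38 and p-p38. Blots stripped and reprobed for β-actin as loading control.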

[8] = biological target: Signal transducer and activator of transcription 3 (Mus musculus) (UniProt P42227); experiment: Inhibition of LPS-induced STAT3 phosphorylation in mouse RAW264.7 cells at 40 ug/ml after 24 hrs by Western blot analysis; assay type: cell-based
Summary of the method: (§4)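 RAW264.7 macrophages (DMEM, 10% FBS, 37 °C, 5% CO2) treated with LPS 1 μg/mL alone or with Pd-Ib 5, 10, 20 or 40 μg/mL for 24 h. Lysates in RIPA buffer, 10% SDS-PAGE, immunoblotted for phospho and total STAT3, JNK, ERK and p38; β-actin loading control.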

Mus musculus [9] = experiment: Antiinflammatory activity in DSS-induced C57BL/6 mouse acute colitis model assessed as lowering of TNF-alpha level administered by oral gavage from day 5 to day 12 measured on day 13; assay type: functional, organism-based; summary of the method: as §2
Mus musculus [10] = experiment: Antiinflammatory activity in DSS-induced C57BL/6 mouse acute colitis model assessed as reduction in loss of body weight at 120 mg/kg administered by oral gavage after 9 days of induction; assay type: functional, organism-based; summary of the method: as §1
Mus musculus [11] = experiment: Antiinflammatory activity in DSS-induced C57BL/6 mouse acute colitis model assessed as protection against mucosal injury at 120 mg/kg administered by oral gavage from day 5 to day 12 measured on day 13 by hematoxylin/eosin staining-based microscopic analysis; assay type: functional, organism-based
Summary of the method: (§5)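 DSS colitis (2% w/v, 5 days) with daily gavage of saline, Pd-Ib (30–120 mg/kg) or SASP (300 mg/kg) through day 12; sacrifice day 13. Colons rinsed in ice-cold PBS, fixed overnight in 4% paraformaldehyde, paraffin-embedded. 5 μm sections H&E stained and graded on a 0–10 histological scale. n = 8, mean ± SD.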

Mus musculus [12] = experiment: Antiinflammatory activity in DSS-induced C57BL/6 mouse acute colitis model assessed as increase of IL-4 level at 30 to 120 mg/kg administered by oral gavage from day 5 to day 12 measured on day 13 relative to DSS-treated control; assay type: functional, organism-based; summary of the method: as §2
RAW264.7 [13] = experiment: Inhibition of LPS-induced IL-6 production in mouse RAW264.7 cells at 5 to 20 ug/ml after 24 hrs by ELISA; assay type: functional, cell-based
Summary of the method: (§6)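 RAW264.7 cells incubated 24 h with Pd-Ib (0, 5, 10, 20, 40 μg/mL), with or without LPS 1 μg/mL. IL-6 in the culture supernatant quantified by ELISA.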

Mus musculus [14] = experiment: Antiinflammatory activity in DSS-induced C57BL/6 mouse acute colitis model assessed as lowering of IL-6 level administered by oral gavage from day 5 to day 12 measured on day 13; assay type: functional, organism-based; summary of the method: as §2
Mus musculus [15] = experiment: Downregulation of elevated p-p38 level in colon homogenate of DSS-induced C57BL/6 mouse acute colitis model administered by oral gavage from day 5 to day 12 measured on day 13 by Western blot analysis; assay type: functional, organism-based; summary of the method: as §3
RAW264.7 [16] = experiment: Inhibition of LPS-induced IL-6 production in mouse RAW264.7 cells at 40 ug/ml after 24 hrs by ELISA; assay type: functional, cell-based; summary of the method: as §6
Mus musculus [17] = experiment: Antiinflammatory activity in DSS-induced C57BL/6 mouse acute colitis model assessed as lowering of MPO activity in colon homogenate at 30 to 120 mg/kg administered by oral gavage from day 5 to day 12 measured on day 13; assay type: functional, organism-based
Summary of the method: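 Mice given DSS colitis and gavage treatment as above, sacrificed day 13. MPO activity in colon homogenate taken from the rate of optical density change; one unit gives an OD change of 1.0/min at 25 °C. Normalized to colon wet weight, expressed as units/mg tissue. n = 8.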

[18] = biological target: MAP kinase p38 (Mus musculus) (UniProt P47811+O08911+Q9WUI1+Q9Z1B7); experiment: Inhibition of LPS-induced p38 phosphorylation in mouse RAW264.7 cells at 5 to 40 ug/ml after 24 hrs by Western blot analysis; assay type: cell-based; summary of the method: as §4
Mus musculus [19] = experiment: Antiinflammatory activity in DSS-induced C57BL/6 mouse acute colitis model assessed as reduction in loss of body weight at 30 to 60 mg/kg administered by oral gavage after 9 days of induction; assay type: functional, organism-based; summary of the method: as §1
RAW264.7 [20] = experiment: Inhibition of LPS-induced ERK phosphorylation in mouse RAW264.7 cells at 5 to 40 ug/ml after 24 hrs by Western blot analysis; assay type: cell-based; summary of the method: as §4
[21] = biological target: Signal transducer and activator of transcription 3 (Mus musculus) (UniProt P42227); experiment: Inhibition of LPS-induced STAT3 phosphorylation in mouse RAW264.7 cells at 20 ug/ml after 12 hrs by Western blot analysis; assay type: cell-based
Summary of the method: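 RAW264.7 cells given LPS 1 μg/mL with or without Pd-Ib 20 μg/mL for 0–24 h, then harvested and lysed. p-STAT3 and β-actin detected by Western blot.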

Mus musculus [22] = experiment: Antiinflammatory activity in DSS-induced C57BL/6 mouse acute colitis model assessed as lowering of histological score at 30 to 120 mg/kg administered by oral gavage from day 5 to day 12 measured on day 13 by hematoxylin/eosin staining-based microscopic analysis; assay type: functional, organism-based; summary of the method: as §5
RAW264.7 [23] = experiment: Inhibition of LPS-induced JNK phosphorylation in mouse RAW264.7 cells at 5 to 40 ug/ml after 24 hrs by Western blot analysis; assay type: cell-based; summary of the method: as §4
Mus musculus [24] = experiment: Antiinflammatory activity in DSS-induced C57BL/6 mouse acute colitis model assessed as protection against mucosal injury at 300 mg/kg administered by oral gavage from day 5 to day 12 measured on day 13 by hematoxylin/eosin staining-based microscopic analysis; assay type: functional, organism-based; summary of the method: as §5
Mus musculus [25] = experiment: Antiinflammatory activity in DSS-induced C57BL/6 mouse acute colitis model assessed as lowering of disease activity index at 300 mg/kg administered by oral gavage from day 5 to day 12 measured on day 13 relative to DSS-treated control; assay type: functional, organism-based; summary of the method: as §1
Mus musculus [26] = experiment: Antiinflammatory activity in DSS-induced C57BL/6 mouse acute colitis model assessed as lowering of IL-17A level at 300 mg/kg administered by oral gavage from day 5 to day 12 measured on day 13; assay type: functional, organism-based; summary of the method: as §2
Mus musculus [27] = experiment: Antiinflammatory activity in DSS-induced C57BL/6 mouse acute colitis model assessed as lowering of IL-6 level at 300 mg/kg administered by oral gavage from day 5 to day 12 measured on day 13; assay type: functional, organism-based; summary of the method: as §2

Sequence of Signal transducer and activator of transcription 3 (Mus musculus) (P42227 whole entry): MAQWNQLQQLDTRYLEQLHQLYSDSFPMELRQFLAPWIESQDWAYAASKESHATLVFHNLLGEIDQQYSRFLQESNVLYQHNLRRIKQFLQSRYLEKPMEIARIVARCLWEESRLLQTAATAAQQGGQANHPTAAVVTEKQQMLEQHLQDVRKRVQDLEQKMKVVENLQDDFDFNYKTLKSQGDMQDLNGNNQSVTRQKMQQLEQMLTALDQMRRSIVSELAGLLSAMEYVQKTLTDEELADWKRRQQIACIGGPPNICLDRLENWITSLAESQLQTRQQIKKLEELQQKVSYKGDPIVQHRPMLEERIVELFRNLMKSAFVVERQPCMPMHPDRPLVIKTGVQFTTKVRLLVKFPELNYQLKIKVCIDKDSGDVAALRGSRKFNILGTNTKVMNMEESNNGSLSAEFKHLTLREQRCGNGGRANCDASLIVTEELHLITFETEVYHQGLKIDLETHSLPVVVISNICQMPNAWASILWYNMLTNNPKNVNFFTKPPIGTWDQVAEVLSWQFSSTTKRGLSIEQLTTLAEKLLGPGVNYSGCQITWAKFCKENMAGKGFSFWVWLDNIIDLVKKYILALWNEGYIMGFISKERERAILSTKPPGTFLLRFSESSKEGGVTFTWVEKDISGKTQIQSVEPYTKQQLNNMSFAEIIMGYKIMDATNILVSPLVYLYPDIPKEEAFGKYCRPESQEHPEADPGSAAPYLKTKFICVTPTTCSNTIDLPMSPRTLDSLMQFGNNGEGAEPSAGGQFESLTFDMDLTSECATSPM

inhibition [8]: Active
inhibition [18]: Active
inhibition [21]: Active
Compound: C/C=C(/C)C(=O)O[C@H]1C(=O)c2c(ccc3ccc(=O)oc23)OC1(C)C
Activity (Mus musculus [1]): Active
Activity (Mus musculus [2]): Dose-dependent effect
Activity (Mus musculus [3]): Active
Activity (Mus musculus [4]): Active
Activity (Mus musculus [5]): Dose-dependent effect
Activity (Mus musculus [6]): inactive
Activity (Mus musculus [7]): Dose-dependent effect
Activity (Mus musculus [9]): Dose-dependent effect
Activity (Mus musculus [10]): Active
Activity (Mus musculus [11]): Active
Activity (Mus musculus [12]): Active
inhibition (RAW264.7 [13]): Active
Activity (Mus musculus [14]): Dose-dependent effect
Activity (Mus musculus [15]): Dose-dependent effect
inhibition (RAW264.7 [16]): inactive
Activity (Mus musculus [17]): Active
Activity (Mus musculus [19]): inactive
inhibition (RAW264.7 [20]): inactive
Activity (Mus musculus [22]): Active
inhibition (RAW264.7 [23]): Active

Compound: O=C(O)c1cc(/N=N/c2ccc(S(=O)(=O)Nc3ccccn3)cc2)ccc1O
Activity (Mus musculus [24]): Active
Activity (Mus musculus [25]): Active
Activity (Mus musculus [26]): Active
Activity (Mus musculus [27]): Active

Reference: ChEMBL document CHEMBL4477159, “Anti-inflammatory Actions of (+)-3'α-Angeloxy-4'-keto-3',4'-dihydroseselin (Pd-Ib) against Dextran Sulfate Sodium-Induced Colitis in C57BL/6 Mice” (J Nat Prod, 2016)
